Consider two compounds from ChEMBL document CHEMBL1144537, “Synthesis of a non-cationic, water-soluble perylenetetracarboxylic diimide and its interactions with G-quadruplex-forming DNA” (Bioorg Med Chem, 2007).

The source made the active and inactive calls. The calls are words filed in the database; no cut-off is given here.

The nature of test [1]: Binding affinity to 32 base containing human telomeric repeat G-rich ssDNA by fluorescence quenching assay. A digest of the protocol:
(§1)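 Ligand held at fixed 34–168 nM in 10 mM Tris–HCl (pH 8.0) with 100 mM KCl and 1 mM EDTA, then titrated with G-rich strand, C-rich complement, or duplex made by mixing both. Each addition mixed 2 min at 25 °C. Excitation 450 nm; quenching at 545 nm read. Kd fitted by nonlinear least squares to non-interacting-site mass-action model; triplicate titrations, mean ± SD.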

Test [2] in a line: Binding affinity to 32 base containing complementary human telomeric repeat C-rich ssDNA by fluorescence quenching assay. A digest of the protocol:
as §1

Test [3] is described as follows: Binding affinity to double stranded human telomeric repeat by fluorescence quenching assay. The method in brief:
as §1

Test [4] is described as follows: Binding affinity to human nuclease hypersensitive region of c-MYC gene NHE-27 by fluorescence quenching assay. A digest of the protocol: as §1
The nature of test [5]: Binding affinity to human double stranded nuclease hypersensitive region of c-MYC gene NHE-27 by fluorescence quenching assay. The method in brief:
as §1

Test [6] is filed under the species Homo sapiens. Description: Induction of tetramer formation in human nuclease hypersensitive region of c-MYC gene NHE-27 G-rich ssDNA.
The species entered for test [7] is Homo sapiens. Description: Induction of tetramer formation in human telomeric repeat 2HTR G-rich ssDNA.
For test [8], the species on record is Homo sapiens. Description: Induction of dimer formation in human nuclease hypersensitive region of c-MYC gene NHE-27 G-rich ssDNA.
The species entered for test [9] is Homo sapiens. Description: Induction of dimer formation in human telomeric repeat 2HTR G-rich ssDNA.
Test [10] is described as follows: Binding affinity to complementary nuclease hypersensitive region of c-MYC gene NHE-27 by fluorescence quenching assay. Set-up: species or system Homo sapiens. The method in brief: as §1

The Kd is a measure of binding affinity in units of concentration. Read a low Kd as tighter binding. Take `O=C1c2ccc3c4ccc5c6c(ccc(c7ccc(c2c37)C(=O)N1CCN1CCCCC1)c64)C(=O)N(CCN1CCCCC1)C5=O`: the Kd was 0.0034 µM in test [1]; 0.01 µM in [2]; 0.03 µM in test [3]; 0.0055 µM in [4]; 0.0066 µM in [5]. Also, the result in the test listed under Homo sapiens [6], in the test filed under Homo sapiens [7], in the test filed under Homo sapiens [8] and in the test listed under Homo sapiens [9] was Active.

Consider `COCCOCCOCC(COCCOCCOC)N1C(=O)c2ccc3c4ccc5c6c(ccc(c7ccc(c2c37)C1=O)c64)C(=O)N(C(COCCOCCOC)COCCOCCOC)C5=O`, for which the dissociation constant Kd in test [1] was greater than 20 µM; in test [2], greater than 20 µM; in test [3] it was greater than 20 µM; in [4], 0.98 µM; in [10], greater than 20 µM; in test [5], 14.8 µM. Moreover, the result in the test listed under Homo sapiens [6], in the test listed under Homo sapiens [7], in the test filed under Homo sapiens [8] and in the test filed under Homo sapiens [9] was inactive.
